UCH37 DUB inh – human UCH37 deubiquitinating enzyme inhibition | Q9Y5K5 | purified proteasome/UCH37, Ub-AMC cleavage fluorescence | inhibition, % (no concentration beside the values) | 330,000 compounds, 0.33% hits | AID 588478;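 active = mean inhibition over replicate wells above about 20%, limit read from the data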
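Reagent: Ub-AMC substrate; assay system: Proteasome-associated human UCH37 deubiquitinase; controls: no-proteasome and no-compound wells; read-out: % inhibition of Ub-AMC cleavage fluorescence; timing: 30 min preincubation with enzyme, 25 min cleavage at room temperature; signal: AMC fluorescence from Ub-AMC cleavage, excitation 355 nm, emission 460 nm; buffer or medium: Tris-HCl pH 7.4 plus ovalbumin, ATP-MgCl2, DTT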
PP5 primary – blocks human protein phosphatase 5 activity; P53041; purified PP5c, OMFP substrate fluorescence; inhibition, % at 6.7 µM; 320,000 compounds, 0.18% hits; AID 1987;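 active = inhibition above the campaign's mean inhibition across all tested compounds plus 3 SD, cut at about 9.5% in these data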
GSTO1 inh – GSTO1 inhibition, counter-screen for RBBP9 inhibitors; inhibition, % at 5.96 µM; recombinant GSTO1, activity-based probe fluorescence polarization; 300,000 compounds, 1.1% hits; AID 1974; P78417;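 active = inhibition above the campaign mean inhibition plus 3 SD, cut at about 35% in these data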
Apaf1 inhib – blocks human Apaf-1 apoptosome activity. O14727. reconstituted apoptosome caspase-3 activity, DEVD-Rh110 fluorescence. inhibition, % at 20 µM. 330,000 compounds, 0.71% hits. AID 489030; active = inhibition of at least 40% at 20 µM
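System: Apoptosome proteins | Medium: Hepes pH 7.5 with detergent and BSA | Also added: Cytochrome c trigger plus (Z-DEVD)2-Rh110 caspase-3 substrate | Incubation: 30 min compound preincubation, 50 min activation, room temperature | Detection: Rhodamine 110 fluorescence at Ex 480/Em 540 nm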
Fh CTSL1 inh – cathepsin L1 inhibition, PFM18AAP counter-screen. recombinant F. hepatica cathepsin L1, Z-Leu-Arg-MCA fluorescence. inhibition, % at 5.96 µM. 300,000 compounds, 0.49% hits. AID 1906;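 active = inhibition above the mean of all tested compounds plus 3 SD, set per screening campaign, cut at about 17% in these data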
PAD4 inh – blocks human protein arginine deiminase 4; Q9UM07; recombinant PAD4, RCA probe fluorescence polarization; inhibition, % at 6.36 µM; 330,000 compounds, 0.41% hits; AID 485272;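 active = percent inhibition above a cutoff equal to the mean of all tested compounds plus 3 SD, cut at about 15% in these data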
Target sequence (Q9UM07 whole entry, looked up): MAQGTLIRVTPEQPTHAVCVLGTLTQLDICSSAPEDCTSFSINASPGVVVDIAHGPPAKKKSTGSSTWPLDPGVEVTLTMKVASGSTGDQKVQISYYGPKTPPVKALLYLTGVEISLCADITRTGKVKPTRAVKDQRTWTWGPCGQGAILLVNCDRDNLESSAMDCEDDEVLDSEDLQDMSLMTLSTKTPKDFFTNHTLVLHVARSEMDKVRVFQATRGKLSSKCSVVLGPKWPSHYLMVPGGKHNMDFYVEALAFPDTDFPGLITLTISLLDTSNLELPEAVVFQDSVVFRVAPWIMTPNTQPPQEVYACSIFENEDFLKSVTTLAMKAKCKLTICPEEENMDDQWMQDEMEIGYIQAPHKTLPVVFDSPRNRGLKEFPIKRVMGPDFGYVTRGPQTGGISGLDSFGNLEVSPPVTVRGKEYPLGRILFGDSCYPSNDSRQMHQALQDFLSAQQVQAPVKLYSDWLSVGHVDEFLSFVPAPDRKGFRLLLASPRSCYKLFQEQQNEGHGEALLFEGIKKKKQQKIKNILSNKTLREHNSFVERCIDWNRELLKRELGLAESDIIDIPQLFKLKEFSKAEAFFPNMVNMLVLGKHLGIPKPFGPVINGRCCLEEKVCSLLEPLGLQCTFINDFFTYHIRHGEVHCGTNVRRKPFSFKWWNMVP
Apaf-1 inh conf – confirmation of Apaf-1 inhibitors. shares compounds with Apaf1 inhib. 1,800 compounds, 25% hits. reconstituted apoptosome, caspase-3 DEVD-Rh110 fluorescence. inhibition, % at 20 µM;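 active = mean inhibition of at least 40% at 20 µM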
Rh110 quench – counter-screen for Apaf-1 inhibitors: fluorescence interference; shares compounds with Apaf1 inhib; Rh110 fluorescence interference, quenched caspase reaction; activation (fluorescence interference), % at 20 µM; 1,800 tested, under 10 active; AID 504615;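 active = signal rise of 40% or more at 20 µM, treated as a fluorescence artifact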
Fluor interf inh – Apaf-1 inhibitor counter-screen fluorescence artifact. 460 tested, under 10 active. IC50, µM. AID 588538. fluorescence interference counterscreen, Apaf-1 assay format. shares compounds with Apaf1 inhib; call rule not given here
A number is an active result. Most compounds without a hit are left out; they make up all but 2% or so of the library.

Results for NC(N)=NC(N)=Nc1cccc2ccccc12 ?
UCH37 DUB inh: inactive; PP5 primary: inactive; GSTO1 inh: inactive; Apaf1 inhib: 83; Fh CTSL1 inh: inactive; PAD4 inh: inactive; Apaf-1 inh conf: inactive; Rh110 quench: inactive

How did CCOc1ccc(C=Nn2c(SC)nnc(C(C)(C)C)c2=O)cc1 do in these assays?
UCH37 DUB inh: inactive

How did COc1ccc(NS(=O)(=O)c2cccc(C(=O)NN=Cc3ccc(O)cc3)c2)cc1 do in these assays?
UCH37 DUB inh: inactive

What do the screens show for `CCOc1ccc2nc(N(CCN(C)C)C(=O)c3ccc4c(c3)CCCC4)sc2c1`?
UCH37 DUB inh: inactive; PP5 primary: inactive; GSTO1 inh: inactive; Apaf1 inhib: 55; Fh CTSL1 inh: inactive; PAD4 inh: inactive; Apaf-1 inh conf: inactive; Rh110 quench: inactive

How did O=C(NN=Cc1ccc(C(F)(F)F)cc1)c1ccncc1 do in these assays?
UCH37 DUB inh: inactive

What do the screens show for `CC(=O)OCCN(C)c1cc(SC(C)C)c2nonc2c1[N+](=O)[O-]`?
UCH37 DUB inh: inactive; PP5 primary: inactive; GSTO1 inh: inactive; Apaf1 inhib: inactive; Fh CTSL1 inh: inactive; PAD4 inh: inactive

Results for Cc1ccc2[nH]c(=O)c(-c3nc4cc(C)ccn4c3NCc3ccco3)cc2c1 ?
UCH37 DUB inh: inactive; PP5 primary: inactive; GSTO1 inh: inactive; Apaf1 inhib: inactive; Fh CTSL1 inh: inactive; PAD4 inh: inactive

Results for O=C(CC(c1ccccc1)C1CCCCC1=O)c1ccco1 (configuration not stated) ?
UCH37 DUB inh: inactive; PP5 primary: inactive; GSTO1 inh: inactive; Apaf1 inhib: inactive; Fh CTSL1 inh: inactive; PAD4 inh: inactive

How did Cc1[nH]n(-c2ccccc2)c(=S)c1C=NCCCN=Cc1c(C)[nH]n(-c2ccccc2)c1=S do in these assays?
UCH37 DUB inh: inactive; PP5 primary: inactive; GSTO1 inh: inactive; Apaf1 inhib: 63; Fh CTSL1 inh: inactive; PAD4 inh: inactive; Apaf-1 inh conf: inactive; Rh110 quench: inactive

Results for CC[n+]1c(/C=C/c2ccc(OC)c(OC)c2)ccc2ccccc21 ?
UCH37 DUB inh: inactive; PP5 primary: inactive; GSTO1 inh: inactive; Apaf1 inhib: inactive; Fh CTSL1 inh: inactive; PAD4 inh: inactive

Results for Cc1ccc(NC(=O)c2ncn(CC(=O)N[C@H](CO)Cc3c[nH]c4ccccc34)n2)cc1C ?
UCH37 DUB inh: inactive; Apaf1 inhib: 74; PAD4 inh: inactive; Apaf-1 inh conf: inactive; Rh110 quench: inactive

Results for CCc1ccccc1OC[C@@H](O)CN[C@H]1CCCc2ccccc21 ?
UCH37 DUB inh: inactive; PP5 primary: inactive; GSTO1 inh: inactive; Apaf1 inhib: 46; Fh CTSL1 inh: inactive; PAD4 inh: inactive; Apaf-1 inh conf: inactive; Rh110 quench: inactive

Results for COc1cc(C(C)=NNC(=O)CSc2nnc(C)s2)ccc1O ?
UCH37 DUB inh: inactive

How did Cc1cc(C)c2nc(N(CCCN(C)C)C(=O)c3ccc4c(c3)CCCC4)sc2c1 do in these assays?
UCH37 DUB inh: inactive; PP5 primary: inactive; GSTO1 inh: inactive; Apaf1 inhib: 42; Fh CTSL1 inh: inactive; PAD4 inh: inactive; Apaf-1 inh conf: inactive; Rh110 quench: inactive

How did CCc1ccc(NC2=CC(=O)C(=O)c3ccccc32)cc1 do in these assays?
UCH37 DUB inh: inactive; Apaf1 inhib: 92; Apaf-1 inh conf: 86; Rh110 quench: inactive; Fluor interf inh: inactive

What do the screens show for `COc1ccc(N(CC(=O)NN=Cc2cc(Br)c(C)o2)S(=O)(=O)c2ccc(NC(C)=O)cc2)cc1`?
UCH37 DUB inh: inactive

High-throughput results deposited in PubChem by several laboratories.
